Measurements as given in ChEMBL document CHEMBL4431309, “17β-Hydroxy-18-acetoxywithanolides from Aeroponically Grown Physalis crassifolia and Their Potent and Selective Cytotoxicity for Prostate Cancer Cells” (J Nat Prod, 2016).
The source made the active and inactive calls. No cut-off for these calls is given here.

How the values were obtained:
LNCaP [1] = assay: Cytotoxicity against human LNCAP cells after 72 hrs by resazurin-based colorimetric assay; type: functional, cell-based
How it was run: (§1)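 Androgen-sensitive human prostate adenocarcinoma line (LNCaP). Doxorubicin served as positive control and DMSO as negative control. Compounds were tested at concentrations up to 5.0 μM.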

MCF7 [2] = assay: Cytotoxicity against human MCF7 cells after 72 hrs by resazurin-based colorimetric assay; type: functional, cell-based; details: MCF7, 72 h
How it was run: (§2)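 Human breast cancer line (MCF-7). Doxorubicin was the positive control and DMSO the negative control. Testing went up to 5.0 μM.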

SF-268 [3] = assay: Cytotoxicity against human SF268 cells after 72 hrs by resazurin-based colorimetric assay; type: functional, cell-based; details: SF-268, 72 h
How it was run: (§3)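 Doxorubicin (positive) and DMSO (negative) were run as controls. Compounds were tested up to a highest concentration of 5.0 μM.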

PC-3M [4] = assay: Cytotoxicity against human PC3M cells after 72 hrs by resazurin-based colorimetric assay; type: functional, cell-based
How it was run: (§4)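 Metastatic human prostate adenocarcinoma line (PC-3M). Controls were doxorubicin (positive) and DMSO (negative). The highest concentration tested was 5.0 μM.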

NCI-H460 [5] = assay: Cytotoxicity against human NCI-H460 cells after 72 hrs by resazurin-based colorimetric assay; type: functional, cell-based; details: NCI-H460, 72 h
How it was run: (§5)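 Human non-small-cell lung cancer line (NCI-H460). Doxorubicin was included as positive control and DMSO as negative control. The maximum concentration tested was 5.0 μM.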

HFF [6] = assay: Cytotoxicity against human HFF cells after 72 hrs by resazurin-based colorimetric assay; type: cell-based; how it was run: as §3
MCF7 [7] = assay: Cytotoxicity against human MCF7 cells up to 5 uM after 72 hrs by resazurin-based colorimetric assay; type: functional, cell-based; how it was run: as §2
LNCaP [8] = assay: Cytotoxicity against human LNCAP cells up to 5 uM after 72 hrs by resazurin-based colorimetric assay; type: functional, cell-based; how it was run: as §1
SF-268 [9] = assay: Cytotoxicity against human SF268 cells up to 5 uM after 72 hrs by resazurin-based colorimetric assay; type: functional, cell-based; how it was run: as §3
HFF [10] = assay: Cytotoxicity against human HFF cells up to 5 uM after 72 hrs by resazurin-based colorimetric assay; type: cell-based; how it was run: as §3
NCI-H460 [11] = assay: Cytotoxicity against human NCI-H460 cells up to 5 uM after 72 hrs by resazurin-based colorimetric assay; type: functional, cell-based; how it was run: as §5
PC-3M [12] = assay: Cytotoxicity against human PC3M cells up to 5 uM after 72 hrs by resazurin-based colorimetric assay; type: functional, cell-based; how it was run: as §4

CC(=O)OC[C@]12CC[C@H]3[C@@H](CC=C4C[C@@H](OS(=O)(=O)O)CC(=O)[C@@]43C)[C@]1(O)CC[C@@]2(O)[C@@](C)(O)[C@H]1CC(C)=C(C)C(=O)O1
IC50 (LNCaP [1]): 210 nM
IC50 (MCF7 [2]): 2200 nM
IC50 (SF-268 [3]): > 5000 nM
IC50 (PC-3M [4]): 560 nM
IC50 (NCI-H460 [5]): 3800 nM
IC50 (HFF [6]): > 5000 nM

CC(=O)OC[C@]12CC[C@H]3[C@@H](CC=C4C[C@@H](OS(=O)(=O)O)CC(=O)[C@@]43C)[C@]1(O)[C@@H](OC(C)=O)C[C@@]2(O)[C@@](C)(O)[C@H]1CC(C)=C(C)C(=O)O1
IC50 (LNCaP [1]): 120 nM
IC50 (MCF7 [2]): > 5000 nM
IC50 (SF-268 [3]): 2800 nM
IC50 (PC-3M [4]): 430 nM
IC50 (NCI-H460 [5]): 2500 nM

CC1=C(C)C(=O)O[C@@H]([C@](C)(O)[C@H]2CC[C@@]3(O)[C@@H]4[C@@H]5O[C@@H]5[C@@]5(O)CC=CC(=O)[C@]5(C)[C@H]4CC[C@]23C)C1
Activity (MCF7 [7]): inactive
Activity (LNCaP [8]): inactive
Activity (SF-268 [9]): inactive
Activity (HFF [10]): Non-Toxic
Activity (NCI-H460 [11]): inactive
Activity (PC-3M [12]): inactive

C/C(=C1/C(=O)C[C@H]2[C@@H]3[C@@H]4O[C@@H]4[C@@]4(O)CC=CC(=O)[C@]4(C)[C@H]3CC[C@]12C)[C@H]1C[C@]2(C)O[C@]2(C)[C@H](O)O1
Activity (MCF7 [7]): inactive
Activity (LNCaP [8]): inactive
Activity (SF-268 [9]): inactive
Activity (HFF [10]): Non-Toxic
Activity (NCI-H460 [11]): inactive
Activity (PC-3M [12]): inactive

CC(=O)OC[C@]12CC[C@H]3[C@@H](CC=C4CC=CC(=O)[C@@]43C)[C@]1(O)CC[C@@H]2[C@@](C)(O)[C@@H]1OC(=O)C(C)=C(C)[C@@H]1O
Activity (MCF7 [7]): inactive
Activity (LNCaP [8]): inactive
Activity (SF-268 [9]): inactive
Activity (HFF [10]): Non-Toxic
Activity (NCI-H460 [11]): inactive
Activity (PC-3M [12]): inactive

CC1=C(CO)C(=O)O[C@@H]([C@@H](C)[C@H]2CC[C@H]3[C@@H]4C[C@H]5O[C@]56[C@@H](O)C=CC(=O)[C@]6(C)[C@H]4CC[C@]23C)C1 [WITHAFERIN A]
IC50 (SF-268 [3]): < 400 nM
IC50 (PC-3M [4]): 410 nM
IC50 (NCI-H460 [5]): < 400 nM
IC50 (HFF [6]): > 6800 nM

COc1cccc2c1C(=O)c1c(O)c3c(c(O)c1C2=O)C[C@@](O)(C(=O)CO)C[C@@H]3O[C@H]1C[C@H](N)[C@H](O)[C@H](C)O1 [DOXORUBICIN]
IC50 (MCF7 [2]): 320 nM
IC50 (PC-3M [4]): 250 nM

CC(=O)OC[C@]12CC[C@H]3[C@@H](CC=C4CC=CC(=O)[C@@]43C)[C@]1(O)CC[C@@]2(O)[C@@](C)(O)[C@H]1CC(C)=C(CO)C(=O)O1
IC50 (LNCaP [1]): 3700 nM
IC50 (MCF7 [2]): > 5000 nM
IC50 (SF-268 [3]): > 5000 nM
IC50 (PC-3M [4]): > 5000 nM
IC50 (NCI-H460 [5]): > 5000 nM

CC(=O)OC[C@]12CC[C@H]3[C@@H](CC=C4CC=CC(=O)[C@@]43C)[C@]1(O)[C@@H](OC(C)=O)C[C@@]2(O)[C@@](C)(O)[C@H]1CC(C)=C(CO[C@@H]2O[C@H](CO)[C@@H](O)[C@H](O)[C@H]2O)C(=O)O1
Activity (MCF7 [7]): inactive
Activity (LNCaP [8]): inactive
Activity (SF-268 [9]): inactive
Activity (HFF [10]): Non-Toxic
Activity (NCI-H460 [11]): inactive
Activity (PC-3M [12]): inactive

CC(=O)OC[C@]12CC[C@H]3[C@@H](CC=C4CC=CC(=O)[C@@]43C)[C@]1(O)[C@@H](OC(C)=O)C[C@@]2(O)[C@@](C)(O)[C@H]1CC(C)=C(CO)C(=O)O1
Activity (MCF7 [7]): inactive
Activity (LNCaP [8]): inactive
Activity (SF-268 [9]): inactive
Activity (HFF [10]): Non-Toxic
Activity (NCI-H460 [11]): inactive
Activity (PC-3M [12]): inactive

CC(=O)OC[C@]12CC[C@H]3[C@@H](CC=C4CC=CC(=O)[C@@]43C)[C@]1(O)[C@@H](OC(C)=O)C[C@@]2(O)[C@@](C)(O)[C@H]1CC(CO[C@@H]2O[C@H](CO)[C@@H](O)[C@H](O)[C@H]2O)=C(C)C(=O)O1
Activity (MCF7 [7]): inactive
Activity (LNCaP [8]): inactive
Activity (SF-268 [9]): inactive
Activity (HFF [10]): Non-Toxic
Activity (NCI-H460 [11]): inactive
Activity (PC-3M [12]): inactive

CC(=O)OC[C@]12CC[C@H]3[C@@H](C[C@H]4O[C@]45CC=CC(=O)[C@]35C)[C@]1(O)[C@@H](OC(C)=O)C[C@@]2(O)[C@@](C)(O)[C@H]1CC(C)=C(C)C(=O)O1
IC50 (LNCaP [1]): 1200 nM
IC50 (MCF7 [2]): > 2500 nM
IC50 (SF-268 [3]): > 2500 nM
IC50 (PC-3M [4]): 1800 nM
IC50 (NCI-H460 [5]): > 2500 nM

CC(=O)OC[C@]12CC[C@H]3[C@@H](CC=C4CC=CC(=O)[C@@]43C)[C@]1(O)CC[C@@H]2[C@@](C)(O)[C@H]1CC(C)=C(C)C(=O)O1
Activity (MCF7 [7]): inactive
Activity (LNCaP [8]): inactive
Activity (SF-268 [9]): inactive
Activity (HFF [10]): Non-Toxic
Activity (NCI-H460 [11]): inactive
Activity (PC-3M [12]): inactive

CC(=O)OC[C@]12CC[C@H]3[C@@H](CC=C4C=CCC(=O)[C@@]43C)[C@]1(O)[C@@H](OC(C)=O)C[C@@]2(O)[C@@](C)(O)[C@H]1CC(CO)=C(C)C(=O)O1
Activity (MCF7 [7]): inactive
Activity (LNCaP [8]): inactive
Activity (SF-268 [9]): inactive
Activity (HFF [10]): Non-Toxic
Activity (NCI-H460 [11]): inactive
Activity (PC-3M [12]): inactive

CC(=O)OC[C@]12CC[C@H]3[C@@H](CC=C4CC=CC(=O)[C@@]43C)[C@]1(O)[C@@H](O)C[C@@]2(O)[C@@](C)(O)[C@H]1CC(C)=C(C)C(=O)O1
IC50 (LNCaP [1]): 190 nM
IC50 (MCF7 [2]): > 2500 nM
IC50 (SF-268 [3]): > 2500 nM
IC50 (PC-3M [4]): 600 nM
IC50 (NCI-H460 [5]): > 2500 nM
